Measurements: ChEMBL document CHEMBL4138104, “Indole carboxylic acid esters of melampomagnolide B are potent anticancer agents against both hematological and solid tumor cells” (Eur J Med Chem, 2017)

Assays:
Assay type in all cases: functional
HCC 2998 = experiment: Growth inhibition of human HCC2998 cells incubated for 48 hrs by sulforhodamine B assay; conditions: HCC 2998, 48 h
Procedure, shortened: (§1)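 NCI-60 screen. Compounds were dosed at five concentrations spanning 10^-4 to 10^-8 M for 48 h at 37 °C. Cells were TCA-fixed, stained with 0.4% SRB and read at 515 nm against time-zero and vehicle controls. GI50 is the concentration giving a 50% reduction in net protein increase.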

UO-31 = experiment: Growth inhibition of human UO31 cells incubated for 48 hrs by sulforhodamine B assay; conditions: UO-31, 48 h
Procedure, shortened: (§2)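 NCI-60 screen run at NCI. Cells grown in RPMI medium with 5% FBS and 2 mM L-glutamine, plated at 5,000–40,000 cells/well, and preincubated 24 h at 37 °C. Time-zero plates were TCA-fixed. Compounds came from DMSO stocks and were tested at five concentrations from 10^-4 to 10^-8 M for 48 h. Cells were then TCA-fixed, stained with 0.4% SRB, and OD read at 515 nm. GI50 is the concentration giving a 50% reduction in net protein increase versus control.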

SK-OV-3 = experiment: Growth inhibition of human SKOV3 cells incubated for 48 hrs by sulforhodamine B assay; conditions: SK-OV-3, 48 h; procedure, shortened: as §1
SK-MEL-28 = experiment: Growth inhibition of human SK-MEL-28 cells incubated for 48 hrs by sulforhodamine B assay; conditions: SK-MEL-28, 48 h; procedure, shortened: as §1
A498 = experiment: Growth inhibition of human A498 cells incubated for 48 hrs by sulforhodamine B assay; conditions: A498, 48 h; procedure, shortened: as §1
HCT-116 = experiment: Growth inhibition of human HCT116 cells incubated for 48 hrs by sulforhodamine B assay; conditions: HCT-116, 48 h; procedure, shortened: as §1
UACC-62 = experiment: Growth inhibition of human UACC62 cells incubated for 48 hrs by sulforhodamine B assay; conditions: UACC-62, 48 h; procedure, shortened: as §2
NCI-H322M = experiment: Growth inhibition of human NCI-H322M cells incubated for 48 hrs by sulforhodamine B assay; procedure, shortened: as §1
SW-620 = experiment: Growth inhibition of human SW620 cells incubated for 48 hrs by sulforhodamine B assay; conditions: SW-620, 48 h; procedure, shortened: as §2
A549 = experiment: Growth inhibition of human A549/ATCC cells incubated for 48 hrs by sulforhodamine B assay; conditions: A549, 48 h; procedure, shortened: as §1
CCRF-CEM = experiment: Growth inhibition of human CCRF-CEM cells incubated for 48 hrs by sulforhodamine B assay; procedure, shortened: as §1
NCI/ADR-RES = experiment: Growth inhibition of human NCI/ADR-RES cells incubated for 48 hrs by sulforhodamine B assay; procedure, shortened: as §1
NCI-H522 = experiment: Growth inhibition of human NCI-H522 cells incubated for 48 hrs by sulforhodamine B assay; conditions: NCI-H522, 48 h; procedure, shortened: as §1
MCF7 = experiment: Growth inhibition of human MCF7 cells incubated for 48 hrs by sulforhodamine B assay; conditions: MCF7, 48 h; procedure, shortened: as §1
U-251 = experiment: Growth inhibition of human U251 cells incubated for 48 hrs by sulforhodamine B assay; conditions: U-251, 48 h; procedure, shortened: as §2
OVCAR-8 = experiment: Growth inhibition of human OVCAR8 cells incubated for 48 hrs by sulforhodamine B assay; conditions: OVCAR-8, 48 h; procedure, shortened: as §1
SF-539 = experiment: Growth inhibition of human SF539 cells incubated for 48 hrs by sulforhodamine B assay; conditions: SF-539, 48 h; procedure, shortened: as §1
HT-29 = experiment: Growth inhibition of human HT-29 cells incubated for 48 hrs by sulforhodamine B assay; conditions: HT-29, 48 h; procedure, shortened: as §1
SNB-19 = experiment: Growth inhibition of human SNB19 cells incubated for 48 hrs by sulforhodamine B assay; conditions: SNB-19, 48 h; procedure, shortened: as §2
RXF 393 = experiment: Growth inhibition of human RXF393 cells incubated for 48 hrs by sulforhodamine B assay; conditions: RXF 393, 48 h; procedure, shortened: as §1
SN12C = experiment: Growth inhibition of human SN12C cells incubated for 48 hrs by sulforhodamine B assay; procedure, shortened: as §1
LOX IMVI = experiment: Growth inhibition of human LOXIMVI cells incubated for 48 hrs by sulforhodamine B assay; procedure, shortened: as §1
OVCAR-5 = experiment: Growth inhibition of human OVCAR5 cells incubated for 48 hrs by sulforhodamine B assay; conditions: OVCAR-5, 48 h; procedure, shortened: as §1
Malme-3M = experiment: Growth inhibition of human MALME-3M cells incubated for 48 hrs by sulforhodamine B assay; procedure, shortened: as §1
[1] = Cytotoxicity against human M9-ENL1 cells assessed as reduction in cell viability by trypan blue staining-based assay
Procedure, shortened: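 M9-ENL1 AML cells (MLL-ENL-transduced human blood cells) plated at 10^6 cells/mL in alpha-MEM with 5% human plasma, 20% FBS, SCF, IL-3, IL-7 and FLT3. Drug diluted from DMSO stock into PBS, final DMSO ≤0.5%. After 24 h exposure, dead cells assessed by trypan blue and by flow cytometry (Annexin V/PI or Annexin V/7-AAD). Viability normalized to vehicle; EC50 from dose-response curves; triplicate.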

HL-60(TB) = experiment: Growth inhibition of human HL-60(TB) cells incubated for 48 hrs by sulforhodamine B assay; conditions: HL-60, 48 h
Procedure, shortened: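 Performed at NCI's 60-line screen. Cells grown in RPMI with 5% FBS and 2 mM L-glutamine, plated 5,000–40,000 cells/well and incubated 24 h at 37 °C before compound addition. DMSO stocks were diluted in medium with gentamicin, and five concentrations spanning 10^-4 to 10^-8 M were tested. Exposure was 48 h. Cells were fixed with TCA, stained with SRB, and read at 515 nm. GI50 taken from log dose-response curves as 50% reduction in net protein increase versus control.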

KM12 = experiment: Growth inhibition of human KM12 cells incubated for 48 hrs by sulforhodamine B assay; conditions: KM12, 48 h; procedure, shortened: as §1
NCI-H226 = experiment: Growth inhibition of human NCI-H226 cells incubated for 48 hrs by sulforhodamine B assay; conditions: NCI-H226, 48 h; procedure, shortened: as §1
SF-295 = experiment: Growth inhibition of human SF295 cells incubated for 48 hrs by sulforhodamine B assay; conditions: SF-295, 48 h; procedure, shortened: as §1
SF-268 = experiment: Growth inhibition of human SF268 cells incubated for 48 hrs by sulforhodamine B assay; conditions: SF-268, 48 h; procedure, shortened: as §1
HCT-15 = experiment: Growth inhibition of human HCT15 cells incubated for 48 hrs by sulforhodamine B assay; conditions: HCT-15, 48 h; procedure, shortened: as §1
NCI-H460 = experiment: Growth inhibition of human NCI-H460 cells incubated for 48 hrs by sulforhodamine B assay; conditions: NCI-H460, 48 h; procedure, shortened: as §1
NCI-H23 = experiment: Growth inhibition of human NCI-H23 cells incubated for 48 hrs by sulforhodamine B assay; conditions: NCI-H23, 48 h; procedure, shortened: as §1
HOP-92 = experiment: Growth inhibition of human HOP92 cells incubated for 48 hrs by sulforhodamine B assay; conditions: HOP-92, 48 h; procedure, shortened: as §1
RPMI-8226 = experiment: Growth inhibition of human RPMI8226 cells incubated for 48 hrs by sulforhodamine B assay; conditions: RPMI-8226, 48 h; procedure, shortened: as §1
UACC-257 = experiment: Growth inhibition of human UACC257 cells incubated for 48 hrs by sulforhodamine B assay; conditions: UACC-257, 48 h; procedure, shortened: as §2
MOLT-4 = experiment: Growth inhibition of human MOLT4 cells incubated for 48 hrs by sulforhodamine B assay; conditions: MOLT-4, 48 h; procedure, shortened: as §1

Structure (SMILES) | GI50 (HCC 2998) [nM] | GI50 (UO-31) [nM] | GI50 (SK-OV-3) [nM] | GI50 (SK-MEL-28) [nM] | GI50 (A498) [nM] | GI50 (HCT-116) [nM] | GI50 (UACC-62) [nM] | GI50 (NCI-H322M) [nM] | GI50 (SW-620) [nM] | GI50 (A549) [nM] | GI50 (CCRF-CEM) [nM] | GI50 (NCI/ADR-RES) [nM] | GI50 (NCI-H522) [nM] | GI50 (MCF7) [nM] | GI50 (U-251) [nM] | GI50 (OVCAR-8) [nM] | GI50 (SF-539) [nM] | GI50 (HT-29) [nM] | GI50 (SNB-19) [nM] | GI50 (RXF 393) [nM] | other results
C=C1C(=O)O[C@@H]2[C@H]3O[C@]3(C)CC/C=C(/COC(=O)c3cc4ccccc4o3)CC[C@@H]12 | 2470 | 1460 | 16700 | 1750 | 12900 | 320 | 1680 | 5520 | 660 | 2910 | 330 | 2590 | 680 | 390 | 1630 | 2430 | 1450 | 820 | 3160 | 1430 | GI50 (SN12C): 1780 nM; GI50 (LOX IMVI): 1420 nM; GI50 (OVCAR-5): 1880 nM; GI50 (Malme-3M): 1660 nM; EC50 [1]: 2900 nM; GI50 (HL-60(TB)): 1220 nM; GI50 (KM12): 2020 nM; GI50 (NCI-H226): 1740 nM; GI50 (SF-295): 5900 nM; GI50 (SF-268): 1560 nM; GI50 (HCT-15): 1070 nM; GI50 (NCI-H460): 2000 nM; GI50 (NCI-H23): 1980 nM; GI50 (HOP-92): 1440 nM; GI50 (RPMI-8226): 710 nM; GI50 (UACC-257): 1520 nM; GI50 (MOLT-4): 1770 nM
C=C1C(=O)O[C@@H]2[C@H]3O[C@]3(C)CC/C=C(/COC(=O)c3cc4cc(Cl)ccc4[nH]3)CC[C@@H]12 | 1400 | 1210 | 10200 | 1580 | 2650 | 700 | 1670 | 4000 | 1400 | 1690 | 390 | 1450 | 1590 | 860 | 1750 | 1340 | 1440 | 1330 | 2910 | 1380 | GI50 (SN12C): 1700 nM; GI50 (LOX IMVI): 810 nM; GI50 (OVCAR-5): 1530 nM; GI50 (Malme-3M): 1630 nM; EC50 [1]: 3800 nM; GI50 (HL-60(TB)): 440 nM; GI50 (KM12): 2150 nM; GI50 (NCI-H226): 1800 nM; GI50 (SF-295): 3180 nM; GI50 (SF-268): 1440 nM; GI50 (HCT-15): 1000 nM; GI50 (NCI-H460): 1720 nM; GI50 (NCI-H23): 1630 nM; GI50 (HOP-92): 1250 nM; GI50 (RPMI-8226): 810 nM; GI50 (UACC-257): 1700 nM; GI50 (MOLT-4): 550 nM
CN(C)CC1C(=O)O[C@@H]2[C@H]3O[C@]3(C)CC/C=C(/COC(=O)c3cc4ccccc4[nH]3)CC[C@@H]12.O=C(O)/C=C/C(=O)O (stereo partly specified) | 1720 | 520 | 2190 | 2210 | 13100 | 290 | 1650 | 10800 | 1700 | 2440 | 320 | 1420 | 1220 | 610 | 2610 | 1680 | 2510 | 430 | 11900 | 1140 | GI50 (SN12C): 2210 nM; GI50 (LOX IMVI): 170 nM; GI50 (OVCAR-5): 2380 nM; GI50 (Malme-3M): 2010 nM; EC50 [1]: 2800 nM; GI50 (HL-60(TB)): 240 nM; GI50 (KM12): 2240 nM; GI50 (NCI-H226): 1980 nM; GI50 (SF-295): 3950 nM; GI50 (SF-268): 1480 nM; GI50 (HCT-15): 290 nM; GI50 (NCI-H460): 5850 nM; GI50 (NCI-H23): 1960 nM; GI50 (HOP-92): 1400 nM; GI50 (RPMI-8226): 280 nM; GI50 (UACC-257): 1470 nM; GI50 (MOLT-4): 1510 nM
